# PubChem BioAssay AID504450 (Broad Institute, 2011)
# Inconclusive results are not listed. Activity calls are given as the source filed them.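 Rule for the calls: active = signal falls, and half-maximal potency stays within ten times the top tested dose in every run; inconclusive = runs disagree, or a flat partial drop, or a poor fit; inactive = inactive every run, flat, wrong way or too weak.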
# Test system: not listed separately
# Assay: viability loss of control HMLE line – cell-based, HMLE_sh_eGFP, luminescence, powder samples, set 4, counter-screen for breast cancer stem cell project, dose response (AID 504450)
# Details: HMLE_sh_eGFP viability, CellTiter-Glo luminescence, 72 h; at 30 µM (top of the series)
# Outline: (§1)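 test system = HMLE breast epithelial cells expressing shRNA against eGFP (counterscreen line) | quantity = 2000 cells per well | incubation = ~72 h compound exposure, 37 °C | doses = 100 nL compound added by pin transfer per well | technique = CellTiter-Glo ATP luminescence, reagent diluted 1:3 in PBS, 12 min incubation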
row,Structure (SMILES),"activity change, negative = viability loss"
1,CC(C)c1ccc(/C=C/C(=O)Nc2ncc[nH]2)cc1,-18.2% (inactive)
2,Cn1ccnc1NC(=O)c1ccc(COc2ccccc2)o1,-18.4% (inactive)
3,O=C(N/N=C/c1ccc[nH]1)C1CC1c1ccccc1 (stereo not drawn),-2.24% (inactive)
4,O=C(/C=C/c1ccc(Cl)cc1)NC1=NCCS1,-4.58% (inactive)
5,O=C(COc1ccc(Cl)cc1Cl)N/N=C/c1ccn[nH]1,6.79% (inactive)
6,O=S(=O)(/C=C/c1ccccc1)NC1=NCCS1,19.6% (inactive)
7,COc1ccccc1OCC(=O)N/N=C/c1ccc[nH]1,14.8% (inactive)
8,O=C(Nc1nccs1)c1ccc(COc2ccccc2)o1,5.29% (inactive)
9,Cc1ccc(C)c(OCC(=O)N/N=C/c2ccc[nH]2)c1,-10.1% (inactive)
10,O=C(COc1c(Cl)cc(Cl)cc1Cl)N/N=C/c1ccn[nH]1,0.468% (inactive)
11,O=C(c1ccc(COc2ccccc2)o1)N1CCOCC1,5.39% (inactive)
12,Cc1cccc(C)c1OCC(=O)N/N=C/c1ccc[nH]1,8.5% (inactive)
13,O=C(N/N=C/c1ccn[nH]1)c1cc2ccccc2o1,16.4% (inactive)
14,COc1cccc(/C=C/C(=O)NC2=NCCS2)c1,1.9% (inactive)
15,O=C(NC1=NCCS1)C1CC1c1ccccc1 (stereo not drawn),7.45% (inactive)
16,O=C(/C=C/c1ccc(C(F)(F)F)cc1)NC1=NCCS1,11.7% (inactive)
17,O=C(NC1=NCCS1)/C(F)=C/c1ccccc1,13.9% (inactive)
18,C/C(=C\c1ccccc1)C(=O)NC1=NCCS1,12% (inactive)
19,Cc1csc(NC(=O)c2ccc(CO)o2)n1,13.5% (inactive)

# Test system: HMLE_sh_eGFP viability, CellTiter-Glo luminescence, 72 h
# Assay: as above
# Details: not given
# Outline: as §1
row,Structure (SMILES),AC50 [µM]
1,Cc1csc(NC(=O)c2ccc(COc3ccccc3Cl)o2)n1,0.163
2,O=C(COc1ccc(Cl)cc1Br)N/N=C/c1ccc[nH]1,20.9
3,Cc1csc(NC(=O)c2ccc(COc3ccc(OC(F)(F)F)cc3)o2)n1,13.2
4,CC[C@@H](C(=O)O)C1CC[C@H](C)C([C@@H](C)[C@H](O)[C@H](C)C(=O)[C@H](CC)C2O[C@]3(C=C[C@@H](O)[C@]4(CC[C@@](C)(C5CC[C@](O)(CC)[C@H](C)O5)O4)O3)[C@H](C)C[C@@H]2C)O1 (stereo partly drawn),0.007
5,CC(C)c1ccc(/C=C/C(=O)N(C)Cc2ccccc2)cc1,9.01
6,CC(C)c1ccc(/C=C/C(=O)Nc2nccs2)cc1,7.26
7,O=C(Nc1nc2cccc(Cl)c2s1)c1ccc(COc2ccccc2)o1,9.36
8,O=C(COc1ccc2c(c1)OCO2)N/N=C/c1ccc[nH]1,20.9
9,O=C(CSc1cc(Cl)ccc1Cl)N/N=C/c1ccc[nH]1,18
10,O=C(/C=C/c1cccc(Cl)c1)NC1=NCCS1,21.5
11,COc1ccccc1OCc1ccc(C(=O)Nc2nc(C)cs2)o1,8.54
12,CC(C)c1ccc(/C=C/C(=O)Nc2nccn2C)cc1,5.97
13,CC(C)c1ccc(/C=C/C(=O)NCc2ccccc2)cc1,13.2
14,O=C(Nc1ccccn1)c1ccc(COc2ccccc2)o1,29.7
15,Cc1csc(NC(=O)c2ccc(COc3cccc(F)c3)o2)n1,21.5
16,Cc1csc(NC(=O)c2ccc(COc3ccc(Cl)cc3)o2)n1,13
17,Cc1csc(NC(=O)c2ccc(COc3ccccc3C#N)o2)n1,3.69

row,Structure (SMILES),AC50 [µM]
1,CC(C)(C)c1ccc(C2CC2C(=O)N/N=C/c2ccc[nH]2)cc1 (stereo not drawn),2.14
2,COc1cccc(OCc2ccc(C(=O)Nc3nc(C)cs3)o2)c1,1.59
3,CC(C)c1ccc(/C=C/C(=O)Nc2ccccn2)cc1,14.8
4,Cc1csc(NC(=O)c2ccc(COc3ccc(F)cc3)o2)n1,28.5
5,CC(C)(C)c1ccc(/C=C/C(=O)NC2=NCCS2)cc1,20.6
6,Cc1csc(NC(=O)c2ccc(COc3cccc(OC(F)(F)F)c3)o2)n1,4.4
7,O=C(COc1ccc2ccccc2c1Br)N/N=C/c1ccc[nH]1,3.03
8,Cc1csc(NC(=O)c2ccc(COc3ccc(C#N)cc3)o2)n1,12.7
9,O=C(N/N=C/c1ccc[nH]1)C1COc2cc3ccccc3cc2O1 (stereo not drawn),18.9
10,CC(C)c1ccc(/C=C/C(=O)Nc2nncs2)cc1,9.97
11,Cc1csc(NC(=O)c2ccc(COc3ccccc3OC(F)(F)F)o2)n1,0.38
12,Cc1csc(NC(=O)c2ccc(COc3ccccc3F)o2)n1,0.151
13,Cc1csc(NC(=O)c2ccc(COc3cccc(Cl)c3)o2)n1,6.6
14,Cc1csc(NC(=O)c2ccc(COc3ccccc3C(F)(F)F)o2)n1,0.057
15,Cc1csc(NC(=O)c2ccc(COc3cccc(C#N)c3)o2)n1,15.4
16,Cc1csc(NC(=O)c2ccc(COc3cccc(C(F)(F)F)c3)o2)n1,23.5
17,Cc1csc(NC(=O)c2ccc(COc3ccc(C(F)(F)F)cc3)o2)n1,2.92
